Activity calls are given as the source filed them. No cut-off for these calls is given here.
How the values were obtained:
[1] = Selectivity index, ratio of CC50 for human PM1 cells to IC50 for HIV-1 RF; format: functional
Procedure, shortened: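 Selectivity index is CC50/IC50, using values determined in the same time period. CC50 was measured by MTT for TZM-bl and PM-1 cells and by trypan blue exclusion after 14 days for macrophages. Both were fitted by nonlinear regression.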

[2] = Cytotoxicity against human MT4 cells after 24 hrs by MTT assay; format: cell-based
[3] = tested on: Human immunodeficiency virus 1; assay: Antiviral activity against HIV-1 SF162 infected in hu-SCID mouse assessed as protection from viral infection at 225 uM; format: functional; conditions: Human immunodeficiency virus 1, SF162 ISOLATE
[4] = tested on: Human immunodeficiency virus 1; assay: Antiviral activity against HIV-1 SM052 harboring NNTRI 101E and 103N mutant infected in human MT4 cells assessed as inhibition of viral replication relative to HIV-1 3B; format: functional
Procedure, shortened: (§1)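 MT-4 cells (3 x 10^4/well) infected with site-directed mutants or recombinant clinical isolates (200 TCID50/well) with drug, cultured 3 to 5 days. Viability read by MTT colorimetric antivirogram assay. IC50 by nonlinear regression; fold change = IC50 for the test isolate / IC50 for wild-type HIV-1 IIIB tested in parallel (mean or median).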

[5] = tested on: Human immunodeficiency virus 1; assay: Antiviral activity against HIV-1 subtype CRF02_AG V022825 infected in human MT4 cells assessed as inhibition of viral replication relative to HIV-1 3B; format: functional; procedure, shortened: as §1
[6] = tested on: Human immunodeficiency virus 1; assay: Antiviral activity against HIV-1 subtype C V022816 infected in human MT4 cells assessed as inhibition of viral replication relative to HIV-1 3B; format: functional
Procedure, shortened: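 Recombinant clinical HIV-1 isolates (200 TCID50/well) were tested in MT-4 cells (3 x 10^4/well) over 3–5 days, with an MTT viability read-out. IC50 was fitted by nonlinear regression. Fold change is the isolate IC50 divided by the HIV-1IIIB IC50, tested in parallel.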

[7] = tested on: Human immunodeficiency virus 1; assay: Antiviral activity against HIV-1 Bal infected in human PM1 cells assessed as inhibition of transmission of virus to premissive T cells at 10 uM; format: functional; conditions: Human immunodeficiency virus 1, Bal
Procedure, shortened: (§2)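 Explants were pretreated with drug for 1 h, then exposed to HIV-1BaL for 2 h with drug present and washed. Cells that migrated out overnight were washed and cocultured with PM-1 cells (4 x 10^4/well) for about 10 days. Transfer was read as p24 by ELISA in coculture supernatant (detection limit 300 pg/ml). Two donors, triplicate.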

[8] = tested on: Human immunodeficiency virus 1; assay: Antiviral activity against HIV-1 Bal infected in 1 hr compound pretreated human ectocervical explant tissue assessed as inhibition of provirus formation at 1 nM by RT-PCR; format: functional; conditions: Human immunodeficiency virus 1, Bal
Procedure, shortened: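 Ectocervical explants were pretreated with drug for 1 h, then exposed to HIV-1BaL (two 50% tissue infectious doses, about 10^4 TCID50 on PM-1) for 2 h at 37°C with drug present. Explants were washed and cultured overnight, then cultured separately for 10 days. Tissue was proteinase K-digested and proviral LTR DNA measured by multiplex qPCR against β-actin (10 copies/10^5 cells sensitivity). Two donors, triplicate.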

[9] = tested on: Human immunodeficiency virus 1; assay: Antiviral activity against HIV-1 Bal infected in 24 hrs 100 to 1000 nM compound pretreated human ectocervical explant tissue assessed as prolonged inhibition of viral infection post compound removal measured after 4 days post compound removal; format: functional
Procedure, shortened: (§3)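 Ectocervical explants were exposed to drug (0.01–10 µM) for 2 or 24 h at 37°C and washed. They received HIV-1BaL (2 h) on day 0, 2, 4 or 6 after drug removal, with no drug present. Read-outs at 10 days post-exposure: explant p24 ELISA, tissue proviral DNA by qPCR, and p24 in migratory cell–PM-1 cocultures. Three donors (2 h) or two donors (24 h), triplicate.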

[10] = tested on: Human immunodeficiency virus 1; assay: Antiviral activity against HIV-1 subtype CRF05_DF V022823 infected in human MT4 cells assessed as inhibition of viral replication relative to HIV-1 3B; format: functional; procedure, shortened: as §1
[11] = tested on: Human immunodeficiency virus 1; assay: Antiviral activity against HIV-1 subtype CRF01_AE V022820 infected in human MT4 cells assessed as inhibition of viral replication relative to HIV-1 3B; format: functional; procedure, shortened: as §1
[12] = tested on: Human immunodeficiency virus 1; assay: Antiviral activity against HIV-1 subtype B V022810 harboring NNRTI A98S andK101R mutant infected in human MT4 cells assessed as inhibition of viral replication relative to HIV-1 3B; format: functional; procedure, shortened: as §1
[13] = tested on: Human immunodeficiency virus 1; assay: Antiviral activity against HIV-1 SM024 harboring NNTRI 190A mutant infected in human MT4 cells assessed as inhibition of viral replication relative to HIV-1 3B; format: functional; procedure, shortened: as §1
[14] = tested on: Human immunodeficiency virus 1; assay: Antiviral activity against HIV-1 subtype B V022813 infected in human MT4 cells assessed as inhibition of viral replication relative to HIV-1 3B; format: functional; procedure, shortened: as §1
[15] = tested on: Human immunodeficiency virus 1; assay: Antiviral activity against HIV-1 Bal infected in human cervical tissue explants assessed as inhibition of dissemination of virus via migratory cells after 2 hrs in presence of 12.5% whole semen; format: functional, organism-based
Procedure, shortened: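 Cervical explants were exposed to HIV-1BaL plus drug for 2 h in cervical mucus simulant or whole semen (final 12.5%), then washed. Migratory cells were cocultured with PM-1 indicator cells and infection read as p24 in coculture supernatant.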

[16] = tested on: Human immunodeficiency virus 1; assay: Antiviral activity against HIV-1 Bal infected in human cervical tissue explants assessed as inhibition of dissemination of virus via migratory cells after 2 hrs; format: functional, organism-based; procedure, shortened: as §2
[17] = tested on: Human immunodeficiency virus 1; assay: Antiviral activity against HIV-1 3B infected in human MT4 cells after 3 to 5 days by MTT assay; conditions: Human immunodeficiency virus 1, 3B, MT4, 72 to 120 h
[18] = Cytotoxicity against human PM1 cells after 24 hrs by MTT assay; format: cell-based
Procedure, shortened: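 Uninfected PM-1 or TZM-bl cells were exposed to drug and viability measured by MTT dye reduction as a percentage of untreated controls. CC50 was derived by nonlinear regression.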

[19] = tested on: Human immunodeficiency virus 1; assay: Antiviral activity against HIV-1 Bal infected in 2 hrs 100 nM compound pretreated human ectocervical explant tissue assessed as prolonged inhibition of viral infection post compound removal; format: functional; procedure, shortened: as §3
[20] = tested on: Human immunodeficiency virus 1; assay: Antiviral activity against HIV-1 subtype CRF02_AG V022830 infected in human MT4 cells assessed as inhibition of viral replication relative to HIV-1 3B; format: functional; procedure, shortened: as §1
[21] = tested on: Human immunodeficiency virus 1; assay: Antiviral activity against HIV-1 Bal infected in human TZM-bl cells after 24 hrs by luciferase reporter gene assay; format: functional, organism-based; conditions: Human immunodeficiency virus 1, Bal
Procedure, shortened: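 TZM-bl cells (5 x 10^4/well), cultured overnight, pretreated with drug 1 h, then infected with HIV-1 BaL (200 TCID50/ml). After 24 h, cells washed and lysed and luciferase read. Drug-treated wells compared with untreated controls; IC50 (infection at 50% of drug-free control) by nonlinear regression.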

[22] = tested on: Human immunodeficiency virus 1; assay: Antiviral activity against HIV-1 Bal infected in 24 hrs 10 nM compound pretreated human ectocervical explant tissue assessed as prolonged inhibition of viral infection post compound removal; format: functional; procedure, shortened: as §3
[23] = tested on: Human immunodeficiency virus 1; assay: Antiviral activity against HIV-1 subtype H V022827 harboring NNRTI V179I mutant infected in human MT4 cells assessed as inhibition of viral replication relative to HIV-1 3B; format: functional; procedure, shortened: as §1
[24] = tested on: Human immunodeficiency virus 1; assay: Antiviral activity against HIV-1 subtype H V022828 harboring NNRTI K101Q and V179I mutant infected in human MT4 cells assessed as inhibition of viral replication relative to HIV-1 3B; format: functional; procedure, shortened: as §1

Cc1cc(C)c(Nc2ccnc(Nc3ccc(C#N)cc3)n2)c(C)c1 [DAPIVIRINE]
Selectivity Index [1]: 4583 | CC50 at 24 h [2]: 2150 nM | inhibition in vivo at 225 µM [3]: 85.7% | Ratio IC50 [4]: 17 | Ratio IC50 [5]: 0.8 | Ratio IC50 [6]: 1.8 | inhibition at 10 µM [7]: > 90% | inhibition at 0.001 µM [8]: > 99% | inhibition (INH) [9]: 90% | Ratio IC50 [10]: 0.7 | Ratio IC50 [11]: 0.9 | Ratio IC50 [12]: 1.6 | Ratio IC50 [13]: 1 | Ratio IC50 [14]: 0.7 | inhibition [15]: Active | inhibition [16]: Active | IC50 [17]: 0.9 nM | CC50 at 24 h [18]: 11000 nM | inhibition (INH) [19]: 90% | Ratio IC50 [20]: 1.6 | IC50 [21]: 1.46 nM | IC90 [21]: 10.2 nM | inhibition (INH) [22]: 90% | Ratio IC50 [23]: 0.9 | Ratio IC50 [24]: 1.5
